Measured values published in ChEMBL document CHEMBL1932983, “Towards a stable noeuromycin analog with a D-manno configuration: synthesis and glycosidase inhibition of D-manno-like tri- and tetrahydroxylated azepanes” (Bioorg Med Chem, 2012).
pIC50: −log10 of the molar value. Activity calls are given as the source filed them. No cut-off for these calls is given here.

How the values were obtained:
[1] = molecular target: T1, Beta-galactosidase (Bos taurus, UniProt Q58D55); assay: Inhibition of bovine liver beta-galactosidase
T1 sequence (Q58D55 whole entry): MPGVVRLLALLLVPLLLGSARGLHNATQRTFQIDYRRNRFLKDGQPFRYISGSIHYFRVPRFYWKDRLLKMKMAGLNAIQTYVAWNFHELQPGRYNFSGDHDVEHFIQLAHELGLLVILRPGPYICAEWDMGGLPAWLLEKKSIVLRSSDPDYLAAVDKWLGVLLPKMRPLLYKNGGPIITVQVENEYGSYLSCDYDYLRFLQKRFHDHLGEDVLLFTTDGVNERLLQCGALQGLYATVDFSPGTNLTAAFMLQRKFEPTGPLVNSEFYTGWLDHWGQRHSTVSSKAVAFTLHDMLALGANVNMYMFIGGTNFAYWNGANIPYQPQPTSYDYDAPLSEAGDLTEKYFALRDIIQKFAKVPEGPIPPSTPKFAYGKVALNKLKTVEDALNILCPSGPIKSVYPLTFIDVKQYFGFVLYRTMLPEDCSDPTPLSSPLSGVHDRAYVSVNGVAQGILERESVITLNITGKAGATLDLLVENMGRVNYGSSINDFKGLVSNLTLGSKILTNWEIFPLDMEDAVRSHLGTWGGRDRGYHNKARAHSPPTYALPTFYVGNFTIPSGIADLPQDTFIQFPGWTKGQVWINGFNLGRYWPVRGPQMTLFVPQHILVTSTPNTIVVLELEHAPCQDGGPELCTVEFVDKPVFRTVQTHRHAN

[2] = molecular target: Probable alpha-glucosidase Os06g0675700 (Oryza sativa Japonica Group) (UniProt Q653V7); assay: Inhibition of rice alpha-glucosidase at 1000 uM
Chain of Probable alpha-glucosidase Os06g0675700 (Oryza sativa Japonica Group) (Q653V7 whole entry): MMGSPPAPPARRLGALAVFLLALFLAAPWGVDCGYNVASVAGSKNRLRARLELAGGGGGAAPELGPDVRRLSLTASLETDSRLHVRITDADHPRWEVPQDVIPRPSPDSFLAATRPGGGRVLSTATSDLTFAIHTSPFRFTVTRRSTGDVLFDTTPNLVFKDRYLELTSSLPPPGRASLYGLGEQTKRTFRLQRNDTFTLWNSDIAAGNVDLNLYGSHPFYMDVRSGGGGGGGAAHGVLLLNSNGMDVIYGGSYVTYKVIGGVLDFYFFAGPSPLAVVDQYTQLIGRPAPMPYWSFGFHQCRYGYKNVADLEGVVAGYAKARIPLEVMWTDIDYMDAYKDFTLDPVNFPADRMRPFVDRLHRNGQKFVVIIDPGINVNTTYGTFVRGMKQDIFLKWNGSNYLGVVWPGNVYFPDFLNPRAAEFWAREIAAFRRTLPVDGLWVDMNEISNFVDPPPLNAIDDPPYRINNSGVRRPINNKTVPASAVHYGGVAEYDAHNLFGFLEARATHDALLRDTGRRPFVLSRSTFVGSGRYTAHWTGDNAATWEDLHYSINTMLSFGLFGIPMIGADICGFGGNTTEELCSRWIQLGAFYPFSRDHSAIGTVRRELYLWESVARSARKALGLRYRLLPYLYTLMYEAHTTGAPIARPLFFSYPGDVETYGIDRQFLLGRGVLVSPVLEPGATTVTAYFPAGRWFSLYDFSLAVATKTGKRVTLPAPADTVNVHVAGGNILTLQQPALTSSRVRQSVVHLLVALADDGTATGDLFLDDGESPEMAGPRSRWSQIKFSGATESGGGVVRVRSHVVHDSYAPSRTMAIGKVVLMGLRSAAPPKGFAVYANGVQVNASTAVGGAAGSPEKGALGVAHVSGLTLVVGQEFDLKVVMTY
Outline: (§1)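 Commercial glycosidases were tested with a single inhibitor level of 1000 μM, and percent inhibition was recorded. "NI" means less than 50% inhibition at that concentration.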

[3] = molecular target: Oligo-1,6-glucosidase IMA1 (Saccharomyces cerevisiae S288c) (UniProt P53051); assay: Inhibition of yeast alpha-glucosidase at 1000 uM; outline: as §1
Chain of Oligo-1,6-glucosidase IMA1 (Saccharomyces cerevisiae S288c) (P53051 whole entry): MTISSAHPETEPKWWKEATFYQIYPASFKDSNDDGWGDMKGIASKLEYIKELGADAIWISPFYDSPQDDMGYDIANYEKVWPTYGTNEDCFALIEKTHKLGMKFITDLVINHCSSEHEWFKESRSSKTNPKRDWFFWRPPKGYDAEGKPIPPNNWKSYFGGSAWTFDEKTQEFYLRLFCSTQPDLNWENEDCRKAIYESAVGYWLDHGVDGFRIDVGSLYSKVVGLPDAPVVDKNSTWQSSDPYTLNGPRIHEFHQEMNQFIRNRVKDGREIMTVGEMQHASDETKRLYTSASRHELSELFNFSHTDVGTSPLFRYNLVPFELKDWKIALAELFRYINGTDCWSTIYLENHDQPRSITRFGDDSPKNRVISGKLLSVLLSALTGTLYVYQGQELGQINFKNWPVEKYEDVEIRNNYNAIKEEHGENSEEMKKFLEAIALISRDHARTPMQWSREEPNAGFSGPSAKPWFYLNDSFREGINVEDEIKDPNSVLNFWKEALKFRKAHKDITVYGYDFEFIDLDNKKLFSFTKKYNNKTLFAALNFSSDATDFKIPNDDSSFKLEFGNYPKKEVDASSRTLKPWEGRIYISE

[4] = tested on: Prunus dulcis; assay: Inhibition of almond beta-glucosidase at 1000 uM; outline: as §1
[5] = tested on: Coffea; assay: Inhibition of coffee beans alpha-galactosidase at 1000 uM; outline: as §1
[6] = tested on: Canavalia ensiformis; assay: Inhibition of jack beans alpha-mannosidase at 1000 uM; outline: as §1
[7] = tested on: Helix pomatia; assay: Inhibition of snail beta-mannosidase at 1000 uM; outline: as §1
[8] = tested on: Penicillium decumbens; assay: Inhibition of Penicillium decumbens alpha-L-rhamnosidase at 1000 uM; outline: as §1
[9] = molecular target: T2, Tissue alpha-L-fucosidase (Bos taurus) (UniProt Q2KIM0); assay: Inhibition of bovine kidney alpha-L-fucosidase at 1000 uM; outline: as §1
T2 sequence (whole entry): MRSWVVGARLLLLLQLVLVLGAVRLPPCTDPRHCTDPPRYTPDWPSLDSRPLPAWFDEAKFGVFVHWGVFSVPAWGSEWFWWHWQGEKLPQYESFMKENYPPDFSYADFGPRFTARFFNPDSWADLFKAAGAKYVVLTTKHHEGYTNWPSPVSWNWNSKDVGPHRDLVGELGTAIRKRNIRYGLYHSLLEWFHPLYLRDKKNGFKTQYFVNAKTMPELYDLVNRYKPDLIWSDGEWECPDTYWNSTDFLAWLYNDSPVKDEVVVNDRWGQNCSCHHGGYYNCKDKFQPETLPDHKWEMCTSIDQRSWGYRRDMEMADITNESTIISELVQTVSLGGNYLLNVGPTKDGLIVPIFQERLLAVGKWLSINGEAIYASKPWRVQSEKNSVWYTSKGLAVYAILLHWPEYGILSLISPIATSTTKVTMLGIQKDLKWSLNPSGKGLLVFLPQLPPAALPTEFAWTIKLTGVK

[10] = molecular target: T3, Beta-glucuronidase (Bos taurus) (UniProt A3KMY8); assay: Inhibition of bovine liver beta glucuronidase at 1000 uM; outline: as §1
T3 sequence (whole entry): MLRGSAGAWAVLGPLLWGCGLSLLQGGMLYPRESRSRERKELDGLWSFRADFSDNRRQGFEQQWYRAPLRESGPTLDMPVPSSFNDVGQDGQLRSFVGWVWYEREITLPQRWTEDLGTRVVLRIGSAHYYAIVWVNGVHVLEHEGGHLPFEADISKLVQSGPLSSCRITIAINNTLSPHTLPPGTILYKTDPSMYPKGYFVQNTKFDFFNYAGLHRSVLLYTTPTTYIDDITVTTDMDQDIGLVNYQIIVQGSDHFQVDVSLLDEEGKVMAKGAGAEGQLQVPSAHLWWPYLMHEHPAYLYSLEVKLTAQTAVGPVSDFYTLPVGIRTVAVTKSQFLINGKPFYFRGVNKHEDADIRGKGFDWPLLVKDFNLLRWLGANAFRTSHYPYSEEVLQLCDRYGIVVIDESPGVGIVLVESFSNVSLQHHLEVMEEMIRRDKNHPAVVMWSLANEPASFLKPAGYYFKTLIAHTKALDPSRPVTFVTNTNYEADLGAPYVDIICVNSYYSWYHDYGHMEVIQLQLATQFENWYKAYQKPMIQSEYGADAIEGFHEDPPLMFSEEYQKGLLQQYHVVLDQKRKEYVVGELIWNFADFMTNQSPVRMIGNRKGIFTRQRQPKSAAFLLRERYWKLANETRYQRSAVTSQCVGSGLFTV

[11] = molecular target: T4, Uncharacterized protein (Sus scrofa) (UniProt I3LIR5); assay: Inhibition of pig kidney trehalase at 1000 uM; outline: as §1
T4 sequence (whole entry): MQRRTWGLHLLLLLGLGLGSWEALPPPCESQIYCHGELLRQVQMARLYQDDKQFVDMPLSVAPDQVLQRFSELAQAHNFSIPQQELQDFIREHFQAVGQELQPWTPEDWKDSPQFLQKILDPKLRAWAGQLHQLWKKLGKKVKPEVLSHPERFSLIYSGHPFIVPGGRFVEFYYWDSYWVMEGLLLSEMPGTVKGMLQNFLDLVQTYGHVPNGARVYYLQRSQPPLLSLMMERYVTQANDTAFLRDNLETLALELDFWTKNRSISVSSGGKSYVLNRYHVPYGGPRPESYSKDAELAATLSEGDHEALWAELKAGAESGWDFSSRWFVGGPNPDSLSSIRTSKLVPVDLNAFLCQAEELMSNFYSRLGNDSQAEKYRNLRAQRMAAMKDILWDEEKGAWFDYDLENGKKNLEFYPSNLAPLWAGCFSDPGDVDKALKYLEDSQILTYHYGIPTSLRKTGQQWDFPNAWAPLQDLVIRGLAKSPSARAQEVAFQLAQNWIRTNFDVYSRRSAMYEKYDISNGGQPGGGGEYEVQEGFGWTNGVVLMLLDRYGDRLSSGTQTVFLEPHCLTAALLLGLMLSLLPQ

[12] = tested on: Aspergillus niger; assay: Inhibition of Aspergillus niger amyloglucosidase at 1000 uM; outline: as §1
[13] = molecular target: T5, Lysosomal alpha-mannosidase (Bos taurus) (UniProt Q29451); assay: Inhibition of lysosomal alpha-mannosidase in MDBK cells assessed as Man5-8GlcNAc2FOS formation at 1 mM after 24 hrs by HPLC analysis; assay type: cell-based
T5 sequence (whole entry): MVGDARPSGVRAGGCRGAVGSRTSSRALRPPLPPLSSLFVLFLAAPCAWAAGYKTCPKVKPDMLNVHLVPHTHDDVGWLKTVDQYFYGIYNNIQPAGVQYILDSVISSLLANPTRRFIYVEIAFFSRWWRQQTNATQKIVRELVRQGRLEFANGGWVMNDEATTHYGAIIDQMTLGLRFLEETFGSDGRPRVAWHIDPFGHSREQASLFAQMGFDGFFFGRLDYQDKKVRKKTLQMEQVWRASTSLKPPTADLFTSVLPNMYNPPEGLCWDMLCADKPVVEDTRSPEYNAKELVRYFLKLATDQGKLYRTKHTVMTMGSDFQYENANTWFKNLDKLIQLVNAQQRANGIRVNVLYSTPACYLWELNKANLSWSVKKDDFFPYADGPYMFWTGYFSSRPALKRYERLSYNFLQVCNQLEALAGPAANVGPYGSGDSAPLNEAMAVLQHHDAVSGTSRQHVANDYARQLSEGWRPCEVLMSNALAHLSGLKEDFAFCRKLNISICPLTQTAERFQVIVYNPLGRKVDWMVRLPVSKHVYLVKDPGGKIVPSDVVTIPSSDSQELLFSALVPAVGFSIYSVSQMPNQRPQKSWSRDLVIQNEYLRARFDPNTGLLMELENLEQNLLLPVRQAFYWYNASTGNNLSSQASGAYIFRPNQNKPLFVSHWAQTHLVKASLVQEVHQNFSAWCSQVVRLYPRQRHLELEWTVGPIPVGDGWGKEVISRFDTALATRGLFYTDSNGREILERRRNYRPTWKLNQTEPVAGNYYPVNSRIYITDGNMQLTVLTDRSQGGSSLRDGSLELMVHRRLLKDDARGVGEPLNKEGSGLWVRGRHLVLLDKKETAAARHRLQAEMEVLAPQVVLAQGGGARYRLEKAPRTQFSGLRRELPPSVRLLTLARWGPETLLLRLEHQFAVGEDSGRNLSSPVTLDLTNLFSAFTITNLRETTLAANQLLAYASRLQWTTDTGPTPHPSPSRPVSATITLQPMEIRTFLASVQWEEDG
Outline: (§2)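 MDBK cells were treated with azepanes alongside untreated cells and a swainsonine control (1 mM, 24 h). Free oligosaccharides (FOS) were labelled with 2-AA and profiled by fluorescence HPLC. Mannosylated species were compared: Man3GlcNAc2 and Man5-8GlcNAc2 indicate lysosomal activity, and Man5GlcNAc1 indicates cytosolic mannosidase activity.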

[14] = molecular target: Oligo-1,6-glucosidase IMA1 (Saccharomyces cerevisiae S288c, UniProt P53051); assay: Inhibition of yeast alpha-glucosidase
Chain of Oligo-1,6-glucosidase IMA1 (P53051 whole entry): as the sequence (P53051 whole entry) above

[15] = Inhibition of almond beta-glucosidase; set-up: species or system Prunus dulcis
[16] = Inhibition of coffee beans alpha-galactosidase; set-up: species or system Coffea
[17] = Inhibition of jack beans alpha-mannosidase; set-up: species or system Canavalia ensiformis
[18] = molecular target: T6, Beta-glucuronidase (Bos taurus, UniProt A3KMY8); assay: Inhibition of bovine liver beta glucuronidase
T6 sequence (A3KMY8 whole entry): T3 sequence (whole entry)

[19] = molecular target: T5, Lysosomal alpha-mannosidase (Bos taurus); assay: Inhibition of lysosomal alpha-mannosidase in MDBK cells assessed as Man5-8GlcNAc2FOS formation at 0.1 to 1 mM after 24 hrs by HPLC analysis; assay type: cell-based; outline: as §2
[20] = molecular target: Probable alpha-glucosidase Os06g0675700 (Oryza sativa Japonica Group, UniProt Q653V7); assay: Inhibition of rice alpha-glucosidase
Chain of Probable alpha-glucosidase Os06g0675700 (Q653V7 whole entry): as the sequence (Q653V7 whole entry) above

[21] = molecular target: T7, Tissue alpha-L-fucosidase (Bos taurus, UniProt Q2KIM0); assay: Inhibition of bovine kidney alpha-L-fucosidase
T7 sequence (Q2KIM0 whole entry): T2 sequence (whole entry)

[22] = molecular target: T8, Glucosylceramidase (Bos taurus) (UniProt Q2KHZ8); assay: Inhibition of bovine liver beta-glucosidase at 1000 uM; outline: as §1
T8 sequence (whole entry): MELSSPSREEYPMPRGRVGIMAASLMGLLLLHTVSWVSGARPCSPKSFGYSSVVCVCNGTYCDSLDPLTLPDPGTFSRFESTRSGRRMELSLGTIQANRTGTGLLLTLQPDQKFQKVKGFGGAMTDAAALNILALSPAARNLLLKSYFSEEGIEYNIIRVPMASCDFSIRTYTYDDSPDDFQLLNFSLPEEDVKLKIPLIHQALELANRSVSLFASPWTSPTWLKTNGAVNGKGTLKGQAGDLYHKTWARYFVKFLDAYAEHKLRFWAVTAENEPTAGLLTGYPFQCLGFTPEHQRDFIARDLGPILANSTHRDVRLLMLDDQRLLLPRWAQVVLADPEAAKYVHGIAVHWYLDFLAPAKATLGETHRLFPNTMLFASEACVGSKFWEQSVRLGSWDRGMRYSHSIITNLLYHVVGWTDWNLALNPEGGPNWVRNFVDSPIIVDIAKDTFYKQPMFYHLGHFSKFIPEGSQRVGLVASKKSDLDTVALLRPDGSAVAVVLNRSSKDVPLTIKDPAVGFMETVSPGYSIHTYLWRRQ

[23] = tested on: MDBK; assay: Inhibition of cytosolic alpha-mannosidase in MDBK cells assessed as Man5GlcNAc1 formation at 1 mM after 24 hrs by HPLC analysis; assay type: cell-based; conditions: Bos taurus; outline: as §2

pIC50 [1]	inhibition [2]	inhibition [3]	inhibition [4]	inhibition [5]	inhibition [7]	inhibition [8]	inhibition [9]	inhibition [10]	inhibition [11]	inhibition [12]	inhibition [13]	pIC50 [15]	pIC50 [16]	pIC50 [17]	pIC50 [18]	inhibition [19]	pIC50 [20]	pIC50 [21]	Structure (SMILES)	also measured
3.35	0%	18.9%	41.4%	16.8%	0%	0.9%	15.8%	0%	16.6%	14.2%	Active								OC[C@H]1CNC[C@@H](O)[C@@H](O)[C@@H]1O	inhibition [6]: 23%
3.38	14.7%				0%	1.5%	25%		17.2%	0.3%		3.80	4.19	3.09	3.23	inactive			OC[C@@H]1CNC[C@@H](O)[C@@H](O)[C@@H]1O	pIC50 [14]: 4.15
3.70		37.8%			0.4%	20.6%			39.9%	6.9%		4.85	4.85	4.00	3.86	inactive	4.92	4.19	C[C@@H]1CNC[C@@H](O)[C@@H](O)[C@@H]1O	
3.06		0%	29.4%	37.6%	4.3%	6.8%		0%	22.2%	0%	Active			3.47			3.65	3.74	C[C@H]1CNC[C@@H](O)[C@@H](O)[C@@H]1O	inhibition [22]: 49.2%; inhibition [23]: Active
